Test results as given in ChEMBL document CHEMBL3616379, “From carbohydrates to drug-like fragments: Rational development of novel α-amylase inhibitors” (Bioorg Med Chem, 2015).
Calls of active or inactive are those of the source. The rule behind the calls is not given here.

Legend:
Alpha-amylase 1A = target: T1, Alpha-amylase 1A (Homo sapiens, UniProt P0DUB6); test: Inhibition of human salivary alpha-amylase using GalG2CNP as substrate by UV-Vis spectrophotometric analysis
T1 sequence (P0DUB6 whole entry): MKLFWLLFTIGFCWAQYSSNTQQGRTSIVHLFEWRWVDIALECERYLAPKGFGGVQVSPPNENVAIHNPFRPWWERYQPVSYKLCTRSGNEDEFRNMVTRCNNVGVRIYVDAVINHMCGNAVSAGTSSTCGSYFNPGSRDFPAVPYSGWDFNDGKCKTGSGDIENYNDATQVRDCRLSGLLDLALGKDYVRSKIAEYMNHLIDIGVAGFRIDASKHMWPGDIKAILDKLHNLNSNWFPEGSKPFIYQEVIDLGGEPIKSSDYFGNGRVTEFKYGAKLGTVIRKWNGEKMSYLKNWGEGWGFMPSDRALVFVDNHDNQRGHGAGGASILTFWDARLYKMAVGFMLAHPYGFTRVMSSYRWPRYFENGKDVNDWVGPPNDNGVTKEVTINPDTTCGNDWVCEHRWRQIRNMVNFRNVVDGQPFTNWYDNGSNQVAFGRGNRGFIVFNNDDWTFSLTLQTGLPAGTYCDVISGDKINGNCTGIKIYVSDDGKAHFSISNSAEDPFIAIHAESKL

Pancreatic alpha-amylase [1] = target: T2, Pancreatic alpha-amylase (Homo sapiens, UniProt P04746); test: Inhibition of human pancreatic alpha-amylase expressed in Pichia pastoris using amylase as substrate preincubated with substrate for 10 mins followed by protein addition measured every 5 mins by Dixon plot analysis
T2 sequence (P04746 whole entry): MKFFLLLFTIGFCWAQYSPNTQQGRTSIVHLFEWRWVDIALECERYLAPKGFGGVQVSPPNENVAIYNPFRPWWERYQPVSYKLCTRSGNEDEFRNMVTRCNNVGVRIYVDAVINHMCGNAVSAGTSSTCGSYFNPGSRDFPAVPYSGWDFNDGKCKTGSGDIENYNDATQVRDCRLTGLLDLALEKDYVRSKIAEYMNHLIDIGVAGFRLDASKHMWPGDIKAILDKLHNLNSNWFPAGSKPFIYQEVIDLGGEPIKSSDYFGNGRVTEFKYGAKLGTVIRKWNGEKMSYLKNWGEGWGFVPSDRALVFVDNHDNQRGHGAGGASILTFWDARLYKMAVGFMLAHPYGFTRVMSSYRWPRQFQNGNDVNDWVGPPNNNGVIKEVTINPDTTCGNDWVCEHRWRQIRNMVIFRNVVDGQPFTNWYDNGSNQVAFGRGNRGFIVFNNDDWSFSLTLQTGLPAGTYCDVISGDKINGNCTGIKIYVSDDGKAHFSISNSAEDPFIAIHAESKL

Alpha amylase = target: T3, Alpha amylase (Homo sapiens, UniProt P0DUB6); test: (§1) Inhibition of alpha-amylase (unknown origin) relative to control
T3 sequence (P0DUB6 whole entry): T1 sequence (P0DUB6 whole entry)

Pancreatic alpha-amylase [2] = target: T2, Pancreatic alpha-amylase; test: Inhibition of human pancreatic alpha-amylase
[3] = target: T4, Alpha-amylase 1A (Homo sapiens) (UniProt P0DUB6); test: Potency index, ratio of BAS 04880564 IC50 to compound IC50 for human salivary alpha-amylase
T4 sequence (whole entry): T1 sequence (P0DUB6 whole entry)

[4] = target: T4, Alpha-amylase 1A (Homo sapiens); test: Competitive inhibition of human salivary alpha-amylase using GalG2CNP as substrate by Lineweaver-Burk plot analysis
Summary of the method: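 Inhibition mode assigned from Lineweaver-Burk plots. Human salivary α-amylase (2 nM) started reactions containing GalG2CNP (0.75–4 mM) and inhibitor in DMSO, in 50 mM MES pH 6.0 with 5 mM Ca(OAc)2, 51.5 mM NaCl, 152 mM NaN3 at 37°C. Rates from continuous 400 nm absorbance of released CNP.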

[5] = target: Alpha amylase (Homo sapiens) (UniProt P0DUB6); test: as §1; set-up: concentration or dose not given beside the values; conditions: concentration not given here

IC50 (Alpha-amylase 1A; read-out: IC50) [µM] | IC50 (Alpha amylase) [µM] | Compound | further results
735 |  | Cc1ccc(-c2csc(Nc3ccc(O)cc3)n2)cc1 | 
 |  | C[C@H]1O[C@H](O[C@H]2[C@H](O)[C@@H](O)[C@@H](O[C@H]3[C@H](O)[C@@H](O)[C@@H](O[C@H]4[C@H](O)[C@@H](O)[C@@H](O[C@H]5[C@H](O)[C@@H](O)[C@@H](O)O[C@@H]5CO)O[C@@H]4CO)O[C@@H]3CO)O[C@@H]2CO)[C@H](O)[C@@H](O)[C@@H]1N[C@H]1C=C(CO)[C@@H](O[C@H]2O[C@H](CO)[C@@H](O[C@H]3O[C@H](C)[C@@H](N[C@H]4C=C(CO)[C@@H](O[C@H]5O[C@H](CO)[C@@H](O[C@H]6O[C@H](C)[C@@H](N[C@H]7C=C(CO)[C@@H](O)[C@H](O)[C@H]7O)[C@H](O)[C@H]6O)[C@H](O)[C@H]5O)[C@H](O)[C@H]4O)[C@H](O)[C@H]3O)[C@H](O)[C@H]2O)[C@H](O)[C@H]1O | Ki (Pancreatic alpha-amylase [1]): 0.0143 µM
 | > 5000 | COc1cc(/C=C/C(=O)O)ccc1O [FERULATE] | 
 |  | C[C@H]1O[C@H](O[C@H]2[C@H](O)[C@@H](O)[C@@H](O[C@H]3[C@H](O)[C@@H](O)[C@@H](O[C@H]4[C@H](O)[C@@H](O)[C@@H](O[C@H]5[C@H](O)[C@@H](O)[C@@H](O)O[C@@H]5CO)O[C@@H]4CO)O[C@@H]3CO)O[C@@H]2CO)[C@H](O)[C@@H](O)[C@@H]1N[C@H]1C=C(CO)[C@@H](O[C@H]2O[C@H](CO)[C@@H](O[C@H]3O[C@H](C)[C@@H](N[C@H]4C=C(CO)[C@@H](O[C@H]5O[C@H](CO)[C@@H](O[C@H]6O[C@H](C)[C@@H](N[C@H]7C=C(CO)[C@@H](O[C@H]8O[C@H](CO)[C@@H](O[C@H]9O[C@H](C)[C@@H](N[C@H]%10C=C(CO)[C@@H](O)[C@H](O)[C@H]%10O)[C@H](O)[C@H]9O)[C@H](O)[C@H]8O)[C@H](O)[C@H]7O)[C@H](O)[C@H]6O)[C@H](O)[C@H]5O)[C@H](O)[C@H]4O)[C@H](O)[C@H]3O)[C@H](O)[C@H]2O)[C@H](O)[C@H]1O | Ki (Pancreatic alpha-amylase [1]): 0.0416 µM
 |  | C[C@H]1O[C@H](O[C@H]2[C@H](O)[C@@H](O)[C@@H](O)O[C@@H]2CO)[C@H](O)[C@@H](O)[C@@H]1N[C@H]1C=C(CO)[C@@H](O)[C@H](O)[C@H]1O | Ki (Pancreatic alpha-amylase [2]): 0.075 µM
 | > 14000 | O=C(O)CCc1ccc(O)c(O)c1 [DIHYDROCAFFEIC ACID] | 
270 |  | Nc1ccc(Nc2nc(-c3ccc(Cl)cc3Cl)cs2)cc1 | Ratio IC50 [3]: 0.51
260 |  | COc1cc(Br)cc(/C=C2/SC(Nc3cccc(C(=O)O)c3)=NC2=O)c1O | Ratio IC50 [3]: 0.53
138 |  | Oc1ccc(Nc2nc(-c3ccc(O)cc3O)cs2)cc1 | Inhibition mode [4]: Active
 |  | C[C@@H]1O[C@@H](OC[C@H]2O[C@@H](Oc3c(-c4ccc(O)c(O)c4)oc4cc(O)cc(O)c4c3=O)[C@H](O)[C@@H](O)[C@@H]2O)[C@H](O)[C@H](O)[C@H]1O | inhibition [5]: 20.1%
642 |  | O=C(O)c1ccc(Nc2nc(-c3ccc(O)cc3O)cs2)cc1O | 
 | 390 | O=C(/C=C/c1ccc(O)c(O)c1)O[C@@H]1C[C@](O)(C(=O)O)C[C@@H](OC(=O)/C=C/c2ccc(O)c(O)c2)[C@H]1O | 
 |  | OC[C@H]1O[C@@H](Oc2ccc(O)cc2)[C@H](O)[C@@H](O)[C@@H]1O | inhibition [5]: 30%
 |  | O=c1ccc2cc(O)c(O)cc2o1 | inhibition [5]: 17.4%
300 |  | COc1cccc(C2NC(c3cccc(OC)c3O)C([N+](=O)[O-])C(C)(C)C2[N+](=O)[O-])c1O (stereo not given) | 
50 |  | O=C1S/C(=C\c2cc(Cl)ccc2O)C(=O)N1Cc1cccc([N+](=O)[O-])c1 | Inhibition mode [4]: Active; Ratio IC50 [3]: 2.76
 | > 2000 | O=C(/C=C/c1ccc(O)c(O)c1)O[C@@H]1C[C@@](OC(=O)/C=C/c2ccc(O)c(O)c2)(C(=O)O)C[C@@H](O)[C@@H]1O [CYNARIN] | 
1040 |  | Oc1ccc(Nc2nc(-c3ccc(Cl)cc3)cs2)cc1 | 
 | > 6500 | COc1cc(/C=C/C(=O)O)cc(OC)c1O [SINAPINATE] | 
 |  | C[C@H]1O[C@H](O[C@H]2[C@H](O)[C@@H](O)[C@@H](O[C@H]3[C@H](O)[C@@H](O)[C@@H](O[C@H]4[C@H](O)[C@@H](O)[C@@H](O[C@H]5[C@H](O)[C@@H](O)[C@@H](O)O[C@@H]5CO)O[C@@H]4CO)O[C@@H]3CO)O[C@@H]2CO)[C@H](O)[C@@H](O)[C@@H]1N[C@H]1C=C(CO)[C@@H](O[C@H]2O[C@H](CO)[C@@H](O[C@H]3O[C@H](C)[C@@H](N[C@H]4C=C(CO)[C@@H](O)[C@H](O)[C@H]4O)[C@H](O)[C@H]3O)[C@H](O)[C@H]2O)[C@H](O)[C@H]1O | Ki (Pancreatic alpha-amylase [1]): 0.0147 µM
 | 280 | O=c1cc(-c2ccc(O)c(O)c2)oc2cc(O[C@@H]3O[C@H](CO)[C@@H](O)[C@H](O)[C@H]3O)cc(O)c12 [GALUTEOLIN] | 
 |  | O=c1c(O[C@@H]2O[C@H](CO)[C@@H](O)[C@H](O)[C@H]2O)c(-c2ccc(O)c(O)c2)oc2cc(O)cc(O)c12 | inhibition [5]: 12.2%
 | 1300 | COc1cc2ccc(=O)oc2cc1O [SCOPOLETIN] | 
4000 |  | CCc1cc(-c2n[nH]c(C(=O)O)c2-c2ccc3c(c2)OCO3)c(O)cc1O | 
1270 |  | Oc1ccc(Nc2nc(-c3ccccc3)cs2)cc1 | 

IC50 (Alpha-amylase 1A; read-out: IC50) [µM] | IC50 (Alpha amylase) [µM] | Compound | further results
 |  | Oc1cc(O)c2cc(O)c(-c3ccc(O)c(O)c3)[o+]c2c1 | inhibition [5]: 12%
1000 |  | CC(O)CNCCNCc1ccc(-c2ccccc2F)o1 (stereo not given) | 
680 |  | O=C(O)c1ccc(Nc2nc(-c3ccc(O)cc3O)cs2)cc1 | 
 | 3500 | Oc1cc(O)c2c(c1)O[C@H](c1ccc(O)c(O)c1)[C@H](O)C2 [(-)-EPICATECHIN] | 
 |  | Cc1cc(C=O)c(O)c(/C=N/N=C(/N/N=C/c2cc(C)cc(C=O)c2O)SCc2ccccc2)c1 | IC50 (Alpha-amylase 1A): ND(Insoluble)
 |  | Oc1cc(O)c2c(c1)O[C@@H](c1ccc(O)c(O)c1)[C@H](O)C2 | inhibition [5]: 16%
62 |  | O=C(O)c1cccc(N2C(=O)/C(=C/c3ccccc3O)SC2=S)c1 | Ratio IC50 [3]: 2.22
700 |  | CC(=O)N1CCN(C2=NC(=O)/C(=C\c3ccccc3O)S2)CC1 | 
 | > 12000 | COc1ccc(CCC(=O)O)cc1OC | 
200 |  | Cc1ccc(O)c(Cc2cc(C)cc(Cc3cc(C)ccc3O)c2O)c1 | Inhibition mode [4]: Active
 | 4800 | O=C(O)/C=C/c1ccc(O)c(O)c1 [CAFFEIC ACID] | 
40 |  | COc1ccc(Nc2nc(-c3ccccc3O)cs2)cc1 | Ratio IC50 [3]: 3.45
 |  | CC1OC(OC2C(CO)OC(OC3C(CO)OC(O)C(O)C3O)C(O)C2O)C(O)C(O)C1NC1C=C(CO)C(OC2OC(CO)C(OC3OC(CO)C(O)C(O)C3O)C(O)C2O)C(O)C1O (stereo not given) | Ki (Pancreatic alpha-amylase [1]): 1.25 µM
 | > 10000 | O=C(O)c1ccc(O)c(O)c1 [PROTOCATECHUIC ACID] | 
850 |  | C/C(=N\NC(=O)CCC(=O)Nc1ccccc1C)c1ccc(O)cc1O | 
330 |  | COc1cccc(NC(=N)Nc2nc(O)cc(CSc3ccccn3)n2)c1 | 
 |  | C[C@@H]1O[C@@H](Oc2c(-c3ccc(O)c(O)c3)oc3cc(O)cc(O)c3c2=O)[C@H](O)[C@H](O)[C@H]1O | inhibition [5]: 37.6%
492 |  | Oc1ccc(Nc2nc(-c3ccc(O)cc3)cs2)cc1 | 
4000 |  | Cc1[nH]nc(-c2ccc(O)cc2O)c1Oc1ccc(C(=O)O)cc1 | 
 |  | O=c1cc(-c2ccccc2)oc2cc(O)cc(O)c12 | inhibition [5]: 5%
 | 13000 | O=C(O)[C@]1(O)C[C@@H](O)[C@@H](O)[C@H](O)C1 [QUINIC ACID] | 
 | > 7000 | O=C(O)c1cccc(O)c1O [2,3-DIHYDROXYBENZOIC ACID] | 
 | 1400 | O=C(/C=C/c1ccc(O)c(O)c1)O[C@H](Cc1ccc(O)c(O)c1)C(=O)O [ROSMARINIC ACID] | 
 |  | C[C@@H]1O[C@@H](O[C@H]2[C@H](Oc3cc(O)c4c(c3)O[C@H](c3ccc(O)cc3)CC4=O)O[C@H](CO)[C@@H](O)[C@@H]2O)[C@H](O)[C@H](O)[C@H]1O | inhibition [5]: 0%
 |  | O=c1cc(-c2ccc(O)cc2)oc2cc(O)cc(O)c12 | inhibition [5]: 12.4%

Compound | IC50 (Alpha-amylase 1A; read-out: IC50) [µM] | IC50 (Alpha amylase) [µM] | further results
O=c1ccc2cc(O[C@@H]3O[C@H](CO)[C@@H](O)[C@H](O)[C@H]3O)c(O)cc2o1 [ESCULIN] |  | 1670 | 
O=C1C[C@@H](c2ccc(O)cc2)Oc2cc(O)cc(O)c21 [NARINGENIN] |  | 1800 | 
